The values below come from ChEMBL document CHEMBL1144465, “Role of acidic pH in the susceptibility of intraphagocytic methicillin-resistant Staphylococcus aureus strains to meropenem and cloxacillin” (Antimicrob Agents Chemother, 2007).

For experiment [1], the system named is Staphylococcus aureus. Kind of experiment: Reversal bacterial susceptibility against methicillin-resistant Staphylococcus aureus ATCC 33591 after phagocytosis by human THP1 macrophages assessed as bacterial count in presence of 10 mM ammonium chloride after 24 hrs. In kind it is functional, organism-based. The method in brief: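 Infected THP-1 macrophages (MRSA ATCC 33591) given 10 mM ammonium chloride after phagocytosis together with meropenem 50 mg/liter or cloxacillin 8 mg/liter (total drug), incubated 24 h; controls with gentamicin 0.5× MIC; CFU counted; means of three independent determinations.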

The test system of experiment [2] is Staphylococcus aureus. In words: Antimicrobial activity against Staphylococcus aureus assessed as reduction in bacterial count at pH 5.5 after 24 hrs.
Experiment [3] deals with Staphylococcus aureus. Kind of experiment: Antimicrobial activity against methicillin-resistant Staphylococcus aureus ATCC 33591 after phagocytosis by human THP1 macrophages assessed as reduction in bacterial count after 24 hrs. The following applies: ATCC 33591, THP-1, 24 h.
Experiment [4] deals with Staphylococcus aureus. In words: Antimicrobial activity against methicillin-susceptible Staphylococcus aureus ATCC 25923 after phagocytosis by human THP1 macrophages assessed as reduction in bacterial count at pH 7.4 after 24 hrs. In kind it is functional, organism-based. The following applies: ATCC 25923, THP-1, 24 h.
Experiment [5] deals with Staphylococcus aureus. In words: Antimicrobial activity against methicillin-susceptible Staphylococcus aureus ATCC 25923 after phagocytosis by human THP1 macrophages assessed as reduction in bacterial count after 24 hrs. The following applies: ATCC 25923, THP-1, 24 h. In kind it is functional, organism-based. In outline: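 THP-1 human macrophage-like cells allowed to phagocytose S. aureus for 1 h, then exposed 24 h to a wide range of extracellular total-drug concentrations; controls given gentamicin at 0.5× MIC. Response is log10 CFU change from original inoculum; Hill equation fitted by nonlinear regression for EC50, Emax and static concentration; means of three independent determinations.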

Experiment [6] deals with Staphylococcus aureus. Kind of experiment: Antimicrobial activity against methicillin-susceptible Staphylococcus aureus ATCC 25923 after phagocytosis by human THP1 macrophages assessed as reduction in bacterial count at pH 5.5 after 24 hrs. In kind it is functional, organism-based. The following applies: ATCC 25923, THP-1, 24 h.
Experiment [7] has as its system Staphylococcus aureus. Kind of experiment: Antibacterial activity against methicillin-resistant Staphylococcus aureus 459 at pH 5.5. In kind it is functional. The method in brief:
(§1)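 MRSA clinical isolate 459 (penicillinase-negative, mecA-positive) grown in Mueller-Hinton broth with 2% NaCl; MIC determined in broth adjusted to pH 5.5 or 7.4, inoculum 10^6 CFU/ml of exponential-phase bacteria, 24-h incubation.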

Experiment [8] deals with Staphylococcus aureus. Kind of experiment: Antibacterial activity against methicillin-resistant Staphylococcus aureus 459 at pH 7.4. In kind it is functional. The method in brief: as §1
The subject of experiment [9] is Staphylococcus aureus. Kind of experiment: Antimicrobial activity against methicillin-resistant Staphylococcus aureus […] after phagocytosis by human THP1 macrophages assessed as reduction in bacterial count at pH 7.4 after 24 hrs. The following applies: THP-1, 24 h. In kind it is functional, organism-based.
Experiment [10] deals with Staphylococcus aureus. Kind of experiment: Induction of mecA/16S rRNA ratio in methicillin-resistant Staphylococcus aureus ATCC 33591 at 0.5 times MIC at pH 7.4 after 5 hrs. In kind it is functional.
Experiment [11] concerns Staphylococcus aureus. Kind of experiment: Induction of mecA/16S rRNA ratio in methicillin-resistant Staphylococcus aureus ATCC 33591 at 0.5 times MIC at pH 5.5 after 5 hrs. In kind it is functional.

Converted amounts (≈) assume the structure as drawn. The source made the active and inactive calls. No cut-off for these calls is given here.

Regarding `C[C@@H](O)[C@H]1C(=O)N2C(C(=O)O)=C(S[C@@H]3CN[C@H](C(=O)N(C)C)C3)[C@H](C)[C@H]12` [MEROPENEM], the result in experiment [1] was inactive. Moreover, the EC50 (in general, the concentration at which the effect is half-maximal) in [2] is 0.33 µg/mL (≈ 0.861 µM); in experiment [3], 0.16 µg/mL (≈ 0.417 µM); in experiment [4] it was 0.29 µg/mL (≈ 0.756 µM); in experiment [5] it was 0.14 µg/mL (≈ 0.365 µM); in experiment [6], 0.2 µg/mL (≈ 0.522 µM).
Turning to `CC1(C)S[C@@H]2[C@H](NC(=O)Cc3ccccc3)C(=O)N2[C@H]1C(=O)O` [PENICILLIN G], the MIC – broadly, the lowest concentration found to suppress growth – was 0.03 µg/mL (≈ 0.0897 µM) in experiment [7] and 0.25 µg/mL (≈ 0.748 µM) in [8].
Consider `Cc1onc(-c2ccccc2Cl)c1C(=O)N[C@@H]1C(=O)N2[C@@H]1SC(C)(C)[C@@H]2C(=O)O` [CLOXACILLIN], for which, in experiment [1], the outcome was inactive. Also, the EC50 in experiment [2] amounted to 0.07 µg/mL (≈ 0.161 µM); in experiment [9], 16.9 µg/mL (≈ 38.8 µM); in [3], 0.23 µg/mL (≈ 0.528 µM); in experiment [4], 0.35 µg/mL (≈ 0.803 µM); in [5] it was 0.27 µg/mL (≈ 0.619 µM); in experiment [6], 0.22 µg/mL (≈ 0.505 µM). Also, the figures for the MIC in experiment [7] and in [8] were 0.03 µg/mL (≈ 0.0688 µM) and 0.125 µg/mL (≈ 0.287 µM), respectively.
Consider `C[C@@H](O)[C@H]1C(=O)N2C(C(=O)O)=C(S[C@@H]3CN[C@H](C(=O)Nc4cccc(C(=O)O)c4)C3)[C@H](C)[C@H]12` [ERTAPENEM], for which the Ratio in experiment [10] is 0.79; in experiment [11] it was 0.67.
Take `Cc1onc(-c2ccccc2)c1C(=O)N[C@@H]1C(=O)N2[C@@H]1SC(C)(C)[C@@H]2C(=O)O` [OXACILLIN]: the figures for the MIC in experiment [7] and in experiment [8] were 0.03 µg/mL (≈ 0.0747 µM) and 1 µg/mL (≈ 2.49 µM), respectively.
